# The list is not random: actives were taken first. Their share in the collection is about 1.8%.
# Tn7 DDE FP: inhibitors of Tn7 peptide binding to fibrin DD(E), primary screen, biochemical, fluorescence polarization, human fibrin, Tn7 probe; inhibition, % at 8.3 µM; FP displacement of FITC-Tn7 peptide from fibrin DD(E); 0% = median of compound wells per plate; Fibrinogen beta chain (Homo sapiens), P02675; 0.13% of 370,000 active; AID 720508, 2013;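 active means inhibition above the mean of compounds falling within the control limits plus 3 SD of them, cut at about 14% in these data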;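 further: 0% = plate median of compound wells and 100% = 10 µM Aha-Tn7 peptide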
#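 Measure: % inhibition scaled between sample-field median and high-control FP; Test system: human fibrin DD(E); Quantity: 2 µM final DD(E) protein; Doses: one dose, 8.3 µM nominal; Schedule: compound with protein 10 min, then 3 h after probe, room temperature; Detection: fluorescence polarization; Medium: Tris buffer with calcium and detergent, pH 7.8.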
# TCR CD3 inh: inhibitors of human TCR-CD3 interaction, primary screen, biochemical, fluorescence, TAMRA-labeled TCR probe; T-cell receptor (TCR); inhibition, % at 9.4 µM; 0.37% of 360,000 active;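 further: recombinant mutant TCR 2C K166C tagged with TAMRA read by polarization; 0% = receptor in buffer alone and 100% = receptor with positive control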
# Tn6 DDE FP: inhibitors of Tn6 peptide binding to fibrin DD(E), primary screen, biochemical, fluorescence polarization, human fibrin, Tn6 probe; Fibrin DD(E) TRITC-Tn6 fluorescence polarization displacement; inhibition, % at 8.3 µM; 0.21% of 370,000 active; AID 720509, 2013;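 active means inhibition above a per-campaign cutoff: mean of compounds within control limits plus 3 SD, cut at about 15% in these data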;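 further: 0% = median of all compound wells on the plate and 100% = blocking peptide control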
# HTRA1 inhibitor: HTRA1 serine protease inhibitors, primary screen, biochemical, fluorescence polarization, HTS | Q92743 | 0.5% of 340,000 active | recombinant HTRA1, FP-rhodamine activity-based probe | inhibition, % at 5.96 µM; in the data active means inhibition above about 36%;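 further: 0% = enzyme with DMSO and 100% = wells lacking enzyme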
# ABHD4 inh: ABHD4 inhibitors, primary screen, biochemical, fluorescence polarization, mouse; (Lyso)-N-acylphosphatidylethanolamine lipase (Mus musculus), Q8VD66; purified mABHD4, FP-Rh probe fluorescence polarization; inhibition, % at 8.92 µM; 0.54% of 370,000 active; AID 720543, 2013;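 active means inhibition exceeding the mean over every tested compound plus 3 SD, cut at about 30% in these data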;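 further: 0% = plate median of compound wells and 100% = S159A mutant with DMSO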
#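 assay system = mABHD4 protein | compound dosing = single nominal dose of 8.92 µM, 0.89% DMSO final | read-out basis = percent inhibition of probe binding, normalized to plate controls | schedule = Enzyme–compound pre-incubation 45 min, then probe 60 min, both 25 °C | detection = fluorescence polarization, excitation 525 nm, emission 598 nm, BODIPY TMR filters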
# SIAE primary: human SIAE inhibitors, primary screen, biochemical, fluorescence polarization, FP-Rh probe, 1536-well HTS; Sialate O-acetylesterase (Homo sapiens), Q9HAT2; SIAE FP-Rh probe binding; inhibition, % at 9.66 µM; 0.69% of 370,000 active; AID 1053197, 2014;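 active means inhibition above a cutoff: mean of compounds within the control limits plus 3 SD of those, cut at about 17% in these data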;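 further: 0% = plate median of compound wells and 100% = probe without SIAE protein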
# Target sequence (Q9HAT2 whole entry, looked up): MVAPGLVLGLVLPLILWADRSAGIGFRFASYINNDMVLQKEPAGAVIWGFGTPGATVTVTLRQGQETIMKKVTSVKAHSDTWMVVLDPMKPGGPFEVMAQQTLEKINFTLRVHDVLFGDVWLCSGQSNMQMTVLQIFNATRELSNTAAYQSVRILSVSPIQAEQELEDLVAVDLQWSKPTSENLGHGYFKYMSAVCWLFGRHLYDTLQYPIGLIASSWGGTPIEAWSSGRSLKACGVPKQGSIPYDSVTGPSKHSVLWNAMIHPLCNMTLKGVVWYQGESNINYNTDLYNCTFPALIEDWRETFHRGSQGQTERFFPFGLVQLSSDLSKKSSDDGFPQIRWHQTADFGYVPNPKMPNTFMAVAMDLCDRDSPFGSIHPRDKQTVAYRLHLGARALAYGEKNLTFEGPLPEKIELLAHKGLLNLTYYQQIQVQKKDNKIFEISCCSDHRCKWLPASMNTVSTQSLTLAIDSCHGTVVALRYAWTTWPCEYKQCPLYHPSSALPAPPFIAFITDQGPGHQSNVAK
# HTRA1 inh conf: HTRA1 protease inhibitors, retest, confirmation, biochemical, fluorescence polarization. shares compounds with HTRA1 inhibitor. recombinant HTRA1, FP-rhodamine activity-based probe. inhibition, % at 5.96 µM. 66% of 1,600 active;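 active means mean inhibition over three repeats above a set limit taken from the earlier primary screen, cut at about 37% in these data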;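 further: 0% = HTRA1 with DMSO and 100% = wells lacking HTRA1; inhibitors block probe binding so polarization drops and inhibition rises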
# BSA TAMRA ctr: compounds interfering with TAMRA-BSA probe, counter-screen for TCR-CD3 interaction inhibitor project, biochemical, fluorescence, TAMRA-labeled BSA; shares compounds with TCR CD3 inh; TAMRA-labeled BSA probe fluorescence counterscreen; inhibition, % at 9.4 µM; 10% of 1,200 active; AID 652035, 2013; in the data active means inhibition above about 23%;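 further: 0% = buffer low control and 100% = reference high control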
# TCR-CD3 conf: TCR-CD3 interaction inhibitors, retest, confirmation, biochemical, fluorescence, TAMRA-labeled TCR probe; inhibition, % at 9.4 µM; shares compounds with TCR CD3 inh; 48% of 1,200 active; TAMRA-labeled TCR probe fluorescence binding assay
# SIAE inh conf: human SIAE inhibitors, retest, confirmation, biochemical, fluorescence polarization, FP-Rh probe, triplicate; shares compounds with SIAE primary; SIAE FP-Rh activity-based probe; inhibition, % at 9.66 µM; 13% of 2,300 active; AID 1117263, 2014;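 active means mean inhibition of the replicates above the hit cutoff set in the primary screen, cut at about 17% in these data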;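 further: 0% = SIAE with DMSO and probe and 100% = probe without SIAE; inhibitors lower polarization as more probe stays unbound to SIAE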
# The depositor's hits bear a star; · = no result shown. Unless noted, no stated cut-off is given here; in the data, active means inhibition above about 19%; inactive means the rest.
SMILES,Tn7 DDE FP,TCR CD3 inh,Tn6 DDE FP,HTRA1 inhibitor,ABHD4 inh,SIAE primary,BSA TAMRA ctr,TCR-CD3 conf,others
O=C(N/N=C/c1ccc(O)c(O)c1)c1ccc(CSc2cccc3cccnc23)cc1,-8.7,16.1,-11.4,56.8*,22.9,41.5*,·,·,HTRA1 inh conf=85.0*;SIAE inh conf=15.5
Cc1nc2ccccc2n1CC(=O)c1ccccc1,-3.7,1.5,-2.1,-5.5,-3.0,8.2,·,·,
COC(=O)C1CN(CCO)CCS(=O)(=O)N1Cc1cccc(Cl)c1 (configuration not stated),-8.4,·,-0.4,·,2.4,-7.4,·,·,
Cc1c(C(=O)N2CCC(C)CC2)oc2ccc3c(c12)C(O)CC1(CCCCC1)O3 (configuration not stated),7.5,21.4*,-1.5,-23.3,10.6,-12.9,2.2,5.3,
Cc1ccc(C(C)C)c(OCc2ccc(C(=O)N/N=C/c3cccc(O)c3O)cc2)c1,-4.0,18.4,-16.5,83.4*,12.2,27.9*,·,·,HTRA1 inh conf=78.4*;SIAE inh conf=-0.5
Cc1ccc(S(=O)(=O)NCc2ccncc2)cc1,-2.5,4.4,1.4,0.3,-1.0,2.5,·,·,
O=C(NNC(=O)c1cc2ccccc2cc1O)NC1CCCCC1,-8.3,21.9*,-2.5,28.4,13.1,7.2,-10.5,18.1,
O=C1CC(CC(=O)N/N=C/c2ccccc2[N+](=O)[O-])=NN1,4.8,-3.0,-3.7,6.9,12.6,-2.5,·,·,
Nc1ccc(C(=O)N/N=C\c2cc(N=Nc3cccc4ccccc34)ccc2O)cc1,3.2,12.6,-19.5,55.5*,16.0,36.4*,·,·,HTRA1 inh conf=91.5*;SIAE inh conf=18.7*
NC(=O)c1nsc(C(=O)N(CC(=O)NCc2ccccc2)c2ccc(F)cc2)c1N,6.5,35.6*,1.3,-3.2,1.1,0.2,3.1,5.4,
CC1(C)C=Cc2ccc(O)c(C(=O)/C=C/c3ccccc3)c2O1,0.5,·,2.7,·,11.0,15.8,·,·,
N#Cc1c(N)sc(=S)c2c1CCCCC2,6.0,25.5*,4.3,26.2,35.5*,3.4,21.2,26.3*,
CC1=NN(C(=O)c2ccccc2)C(O)(c2ccc(Br)cc2)C1 (configuration not stated),-4.7,24.0*,3.0,32.2,8.1,1.7,-4.8,24.9*,
CCn1c(C)nc2cc(C(=O)NNC(=S)Nc3ccc(C)cc3)ccc21,1.1,-7.9,-5.1,-3.9,-2.2,0.4,·,·,
CCCCC(=O)NC(c1ccc(N(CC)CC)cc1)c1ccc2cccnc2c1O (configuration not stated),-8.4,-7.8,-7.1,59.8*,14.3,17.7*,·,·,HTRA1 inh conf=66.4*;SIAE inh conf=14.6
CC(C)C(=O)NC(c1cccc([N+](=O)[O-])c1)c1ccc2cccnc2c1O (configuration not stated),4.1,0.1,-3.4,44.1*,10.7,22.5*,·,·,HTRA1 inh conf=46.1*;SIAE inh conf=10.5
Cc1ccc(C(=O)N2CCN(C3c4cccc5cccc(c45)C3NS(=O)(=O)c3ccccc3)CC2)cc1 (configuration not stated),-3.5,-4.2,0.6,-53.3,-7.8,-7.0,·,·,
CCCCc1c(-c2ccccc2OC)ncn1C1CCCCC1,7.9,20.8*,0.7,·,6.3,8.7,1.5,3.5,
C=CCN(CC#Cc1ccccc1)Cc1ccc2c(c1)OCO2,7.2,·,4.2,·,4.2,-9.3,·,·,
c1cc2c3c(cccc3c1)NC1(CCCCCC1)N2,3.1,3.6,-12.0,39.2*,17.4,18.9*,·,·,HTRA1 inh conf=51.2*;SIAE inh conf=1.5
C[C@@H](CO)N(Cc1cn(Cc2ccccc2)nn1)S(=O)(=O)c1ccc(F)cc1Br,-6.4,·,-6.3,·,2.6,1.0,·,·,
Cc1ccc(S(=O)(=O)NCC2CN(S(=O)(=O)c3ccc(C)cc3)c3ccccc3C(=O)N2c2ccc(F)cc2)cc1 (configuration not stated),-8.7,·,-0.1,·,4.7,-12.8,·,·,
Cc1ccc(S(=O)(=O)NNC(=O)c2c(O)c3ccccc3[nH]c2=O)cc1,0.6,15.6,-3.0,-0.5,-4.5,4.0,·,·,
Cc1csc(NC(=O)CSc2sc3c(O)cc(=O)[nH]c3c2C#N)n1,-1.9,23.2*,-12.6,-8.0,-1.4,-24.8,-12.0,1.3,
O=c1[nH]c2cc(Cl)cc([N+](=O)[O-])c2c2ccc(Cl)cc12,-2.5,5.1,6.3,-5.9,6.9,-2.7,·,·,
CC(=O)NC(c1ccc2ccccc2c1)c1ccc2cccnc2c1O (configuration not stated),-2.5,-0.2,-1.4,51.7*,21.6,27.3*,·,·,HTRA1 inh conf=67.7*;SIAE inh conf=26.6*
CCN(CC)C(=O)CC[C@@H]1CC[C@]2(CCCN(S(=O)(=O)c3ccccc3)C2)O1,-3.0,·,-7.1,·,8.6,-1.6,·,·,
COc1ccc(OC)c2[nH]c(C(=O)N/N=C/c3ccccc3O)cc12,11.5,18.1,-2.9,53.9*,24.0,34.8*,·,·,HTRA1 inh conf=22.1;SIAE inh conf=8.5

# Compound activity (PubChem)
